Active and inactive are the calls of the source. The rule behind the calls is not given here.
Key:
Cardiac muscle cell [1] = assay: Cytoprotective activity against serum deprivation-induced neonatal Wistar rat cardiomyocyte death assessed as increase in cell viability measured after 4 days by WST-8 assay; assay type: functional
Outline: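 Primary neonatal rat cardiomyocytes were isolated by proteinase digestion, with preplating to remove adherent non-myocytes. Death was induced by serum deprivation at low density (3×10^5 cells/ml) for 4 days with compound present. Viability was read by WST-8. MEC1.5 is the concentration giving a 50% rise in viability. n = 3.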

[2] = system: Antioxidant response element; assay: Induction of ARE-mediated HO-1 mRNA expression in MIF siRNA transfected rat H9c2 cells at 3 uM measured after 24 hrs by RT-qPCR analysis; assay type: cell-based
Outline: (§1)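 H9c2 cells transfected with MIF siRNA or control siRNA (100 nM, Oligofectamine), then treated with 3 μM compound with or without 0.8 μM rMIF for 24 hr. GST Ya and HO-1 mRNA by real-time qPCR; mean ± SD, n = 3. MIF effect on drug efficacy tested by Aspin-Welch test.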

[3] = Upregulation of gamma-glutamylcysteine synthetase gene expression in serum-deprived neonatal Wistar rat cardiomyocyte at 0.37 uM incubated for 21 hrs by microarray analysis relative to control; assay type: functional, Cardiac muscle cell
Outline: (§2)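 Primary neonatal rat cardiomyocytes, isolated by proteinase digestion with preplating to deplete nonmyocytes, cultured in serum-free medium with or without 0.37 μM compound for 21 hr. Total RNA was recovered and global expression profiled on an Affymetrix GeneChip rat genome U34A array (about 7000 known genes). Change is relative to untreated cells.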

[4] = Reduction in MIF expression in MIF siRNA transfected rat H9c2 cell lysates at 3 uM measured after 24 hrs ELISA relative to control; assay type: functional; set-up: scale not given: the % may be the effect or the level left
Outline: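 H9c2 cells transfected with 100 nM rat MIF siRNA or negative-control siRNA using Oligofectamine in Opti-MEM, then treated with 3 μM compound for 24 hr. MIF mRNA by real-time qPCR; MIF protein in cell lysate and medium by ELISA. Mean ± SD, n = 3.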

[5] = biological target: Macrophage migration inhibitory factor (Rattus norvegicus, UniProt P30904); assay: Inhibition of recombinant rat MIF expressed in Escherichia coli BL21 (DE3) assessed as reduction in tautomerase activity using L-dopachrome carboxy-methyl ester as substrate by spectrophotometry
Sequence of Macrophage migration inhibitory factor (Rattus norvegicus, UniProt P30904) (P30904 2-115 limits assumed): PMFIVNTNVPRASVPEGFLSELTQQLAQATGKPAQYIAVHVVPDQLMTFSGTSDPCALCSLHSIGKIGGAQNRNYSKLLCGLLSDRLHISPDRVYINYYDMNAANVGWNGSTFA
Outline: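 Purified recombinant rat MIF tautomerase assayed with purified L-dopachrome carboxy-methyl ester as substrate in pH 6.0 buffer; rate taken over the initial 30 s. Mean ± SD, n = 4.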

[6] = biological target: T1, Macrophage migration inhibitory factor (Homo sapiens, UniProt P14174); assay: Binding affinity to BTZO-12 sensor chip immobilized human MIF expressed in Escherichia coli BL21 (DE3) by SPR analysis
T1 sequence (P14174 whole entry): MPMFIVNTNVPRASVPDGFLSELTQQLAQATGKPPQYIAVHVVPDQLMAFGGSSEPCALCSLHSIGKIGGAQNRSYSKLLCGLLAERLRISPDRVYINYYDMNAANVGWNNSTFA
Outline: (§3)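 Sensor chip carrying immobilized BTZO-12; MIF (wild type or point mutants) passed over it and specific binding monitored by surface plasmon resonance.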

Homo sapiens = organism: Homo sapiens; assay: Binding affinity to BTZO-12 sensor chip immobilized recombinant human N-terminal His-tagged MIF C59S mutant expressed in Escherichia coli BL21 (DE3) by SPR analysis; outline: as §3
[7] = biological target: Macrophage migration inhibitory factor (Rattus norvegicus) (UniProt P30904); assay: Induction of MIF-stimulated ARE activity in rat H9c2 cells assessed as increase in GST Ya expression at 3 uM incubated for 24 hrs by RT-qPCR analysis; assay type: cell-based
Target sequence in this assay (P30904 2-115 limits assumed): as the sequence (P30904 2-115 limits assumed) above

[8] = Upregulation of 3-methylcholanthrene-inducible UDP-glucuronosyltransferase gene expression in serum-deprived neonatal Wistar rat cardiomyocyte at 0.37 uM incubated for 21 hrs by microarray analysis relative to control; assay type: functional, Cardiac muscle cell
Outline: (§4)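 Primary neonatal rat cardiomyocytes cultured with or without 0.37 μM compound in serum-free medium for 21 hr. Total RNA profiled on the rat genome U34A GeneChip array (about 7000 known genes).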

H9c2 = assay: Effect on protein oxidation in rat H9c2 cells at 10 uM incubated for 24 hrs under serum-free medium by Western blot analysis; assay type: functional, cell-based
[9] = system: Antioxidant response element; assay: Induction of ARE activity in serum-deprived neonatal Wistar rat cardiomyocytes assessed as increase in GST Ya mRNA level up to 3 uM measured after 24 hrs by RT-qPCR analysis; assay type: cell-based; details: Cardiomyocyte
Outline: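 Neonatal rat cardiomyocytes exposed to samples or vehicle in M-199 with 1% penicillin-streptomycin, no serum, for 24 hr. GST Ya and HO-1 mRNA measured by real-time qPCR (mean ± SD, n = 3); protein by western blot with β-actin as control.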

[10] = biological target: Macrophage migration inhibitory factor (Rattus norvegicus) (UniProt P30904); assay: Induction of MIF-stimulated ARE activity in rat H9c2 cells assessed as increase in HO-1 expression at 3 uM incubated for 6 hrs by RT-qPCR analysis; assay type: cell-based
Target sequence in this assay (P30904 2-115 limits assumed): as the sequence (P30904 2-115 limits assumed) above

[11] = system: Antioxidant response element; assay: Induction of ARE-mediated GST Ya mRNA expression in MIF siRNA transfected rat H9c2 cells at 3 uM measured after 24 hrs in presence of rat MIF by RT-qPCR analysis; assay type: cell-based; outline: as §1
[12] = biological target: T2, Macrophage migration inhibitory factor (Homo sapiens) (UniProt P14174); assay: Binding affinity to BTZO-12 sensor chip immobilized recombinant human N-terminal His-tagged MIF expressed in Escherichia coli BL21 (DE3) by SPR analysis; outline: as §3
T2 sequence (whole entry): T1 sequence (P14174 whole entry)

[13] = biological target: Macrophage migration inhibitory factor (Rattus norvegicus) (UniProt P30904); assay: Inhibition of [3H]-BTZO-1 binding to recombinant rat C-terminal His-tagged MIF expressed in Escherichia coli BL21 (DE3) measured after 3 hrs by SPA
Target sequence in this assay (P30904 whole entry, looked up): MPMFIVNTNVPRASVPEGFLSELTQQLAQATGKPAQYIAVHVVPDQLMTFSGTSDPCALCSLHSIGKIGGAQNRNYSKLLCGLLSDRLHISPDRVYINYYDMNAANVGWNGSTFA

[14] = system: Antioxidant response element; assay: Induction of ARE-mediated GST Ya mRNA expression in MIF siRNA transfected rat H9c2 cells at 3 uM measured after 24 hrs by RT-qPCR analysis; assay type: cell-based; outline: as §1
[15] = biological target: Macrophage migration inhibitory factor (Rattus norvegicus) (UniProt P30904); assay: Binding affinity to BTZO-12 sensor chip immobilized recombinant rat MIF expressed in Escherichia coli BL21 (DE3) at pH 7.3 by SPR analysis
Outline: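 SPR on a BTZO-12-type sensor chip with purified recombinant rat MIF, binding compared at pH 6.0 and pH 7.3.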
Target sequence in this assay (P30904 2-115 limits assumed): as the sequence (P30904 2-115 limits assumed) above

[16] = Upregulation of multidrug resistance protein gene expression in serum-deprived neonatal Wistar rat cardiomyocyte at 0.37 uM incubated for 21 hrs by microarray analysis relative to control; assay type: functional, Cardiac muscle cell; outline: as §2
[17] = Upregulation of catalase gene expression in serum-deprived neonatal Wistar rat cardiomyocyte at 0.37 uM incubated for 21 hrs by microarray analysis relative to control; assay type: functional, Cardiac muscle cell; outline: as §2
[18] = Upregulation of UDP glucuronosyltransferase, exon 1 gene expression in serum-deprived neonatal Wistar rat cardiomyocyte at 0.37 uM incubated for 21 hrs by microarray analysis relative to control; assay type: functional, Cardiac muscle cell; outline: as §4
[19] = Upregulation of Fischer 344 GST Yc subunit gene expression in serum-deprived neonatal Wistar rat cardiomyocyte at 0.37 uM incubated for 21 hrs by microarray analysis relative to control; assay type: functional, Cardiac muscle cell; outline: as §4
Cardiac muscle cell [20] = assay: Cytoprotective activity against serum deprivation-induced neonatal Wistar rat cardiomyocyte death assessed as suppression of internucleosomal cleavage of genomic DNA at 0.37 uM measured after 3 days by agarose gel electrophoresis; assay type: functional, cell-based; details: time 3.0 day
Outline: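 Neonatal rat cardiomyocytes held with or without 0.37 μM compound in serum-free medium for 3 days. Genomic DNA then isolated and internucleosomal laddering examined by agarose gel electrophoresis.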

O=c1nc(-c2ccccn2)sc2ccccc12 [BTZO-1]
MEC1.5 (Cardiac muscle cell [1]; time 4 day): 16 nM | Activity (Cardiac muscle cell [1]; time 4.0 day): Dose-Dependent Effect | Activity [2]: inactive | fold change (FC) [3]: 2.4 | Activity [4]: ~50% | IC50 [5]: > 30000 nM | Kd [6]: 88 nM | Activity (Homo sapiens): Active | Activity [7]: Active | fold change (FC) [8]: 2.1 | Activity (H9c2): inactive | Activity [9]: Active | Activity [10]: Active | Activity [11]: Active | Activity [12]: Active | IC50 [13]: 71 nM | Activity [14]: inactive | Activity [15]: Active | fold change (FC) [16]: 2.7 | fold change (FC) [17]: 2.3 | fold change (FC) [18]: 5 | fold change (FC) [19]: 2.3 | Activity (Cardiac muscle cell [20]): Active

Source: ChEMBL document CHEMBL5715946 (Chem Biol, 2010)
